In the library only some 2.8% were active in any assay of this set; here they are far more common.
EP2 modulator – EP2 receptor modulators, cAMP readout, primary screen, cell-based, HTRF cAMP, PGE2 stimulation; Prostaglandin E2 receptor EP2 subtype (Homo sapiens), P43116; EP2-expressing cells, cAMP HTRF FRET, PGE2 co-stimulation; induction, % at 25 µM; hit rate 0.83% among 260,000; AID 940, 2007;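 active = compounds whose cAMP rise, as percent of the full-agonist control response, exceeds 60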;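 also: rat C6 glioma line stably carrying human EP2 under a CMV promoter; the protocol text gives 20 µM as final concentration; 100% = response of wells given 1 µM PGE2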
Target sequence (P43116 whole entry, looked up): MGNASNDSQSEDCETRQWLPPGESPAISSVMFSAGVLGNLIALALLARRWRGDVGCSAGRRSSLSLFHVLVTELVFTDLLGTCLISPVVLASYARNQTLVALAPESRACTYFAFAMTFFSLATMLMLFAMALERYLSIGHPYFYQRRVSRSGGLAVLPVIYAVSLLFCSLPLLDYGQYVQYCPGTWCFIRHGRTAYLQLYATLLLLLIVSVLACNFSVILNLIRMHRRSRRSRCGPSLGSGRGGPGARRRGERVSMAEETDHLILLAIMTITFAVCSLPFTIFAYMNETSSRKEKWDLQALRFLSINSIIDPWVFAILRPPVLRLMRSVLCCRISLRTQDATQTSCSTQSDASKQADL
NPY Y2 blocker – NPY-Y2 receptor antagonists, primary screen, cell-based | Neuropeptide Y receptor type 2 (Homo sapiens), P49146 | NPY-Y2 expressing cells, antagonist mode | inhibition, % at 2.7 µM | hit rate 0.99% among 140,000; in the data active = inhibition above about 17%;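 also: 0% = vehicle with agonist challenge and 100% = reference antagonist with challenge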
NPY-Y1 antag – NPY-Y1 receptor antagonists, primary screen, cell-based; inhibition, % at 3.6 µM; HEK293-CNG Y1 cells, membrane potential fluorescence; NPY at EC95, then isoproterenol; Neuropeptide Y receptor type 1 (Homo sapiens), P25929; hit rate 1% among 200,000;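 active = inhibition above the campaign mean inhibition of all tested compounds plus 3 SD, cut at about 20% in these data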;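 also: 0% = DMSO wells given NPY plus isoproterenol and 100% = isoproterenol alone without NPY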
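System: HEK293 cells with Y1 receptor plus CNG channel / Probe or stimulus: NPY 25 nM then isoproterenol 1 µM plus Ro 20-1724 25 µM / Compound: one concentration, 3.6 µM, in 0.4% DMSO / Schedule: compound incubation 1 h at room temperature, readout 45 min post-stimulation / Measured by: membrane potential fluorescence / Read-out: % inhibition of NPY effect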
NPY1 pot ag – NPY-Y1 receptor potentiators or agonists, primary screen, cell-based | hit rate 0.37% among 220,000 | activation, % at 3.6 µM | NPY-Y1 expressing cells, potentiator/agonist activation | Neuropeptide Y receptor type 1 (Homo sapiens), P25929; in the data active = activation above about 33%, passing the limit was not always enough;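 also: cells stimulated with NPY at EC10 then isoproterenol at EC100; 0% = low agonist plus stimulus and 100% = saturating agonist plus stimulus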
EP2 antag – human EP2 receptor antagonists, primary screen, TR-FRET cAMP, C6 glioma cells; Prostaglandin E2 receptor EP2 subtype (Homo sapiens), P43116; C6 glioma cells expressing human EP2; cells stimulated with saturating PGE2; inhibition, % at 25 µM; hit rate 0.52% among 260,000;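 active = percent inhibition above 40 after rounding to a whole number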;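 also: rat C6 glioma host cells with rolipram phosphodiesterase inhibitor present; the protocol text gives 20 µM as final concentration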
NPY-Y2 PAM-ag – NPY-Y2 potentiators or agonists, primary screen, cell-based; Neuropeptide Y receptor type 2 (Homo sapiens), P49146; cells expressing NPY-Y2, potentiator/agonist read-out; activation, % at 3.6 µM; hit rate 0.45% among 220,000; AID 1359, 2008; in the data active = activation above about 27%;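 also: cells stimulated with NPY near EC25 plus isoproterenol at EC100; 0% = vehicle plus submaximal agonist and 100% = vehicle plus saturating agonist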
Starred values were filed as active, the others as inactive; nt = not tested or not shown; ! = not active in a repeat.

SMILES	EP2 modulator	NPY Y2 blocker	NPY-Y1 antag	NPY1 pot ag	EP2 antag	NPY-Y2 PAM-ag
COc1ccc2cc(C#N)c(SCC(=O)NC3CCCCC3C)nc2c1 (stereo not drawn)	77*	nt	nt	nt	26	nt
C/C(Cn1nnc([N+](=O)[O-])n1)=N\NC(=O)c1ccccc1O	3	nt	nt	-43	3	-19
CC1CCN(c2ccccc2NC(=S)NC(=O)c2ccco2)CC1	nt	12	35*	-48	2	-25
OC1CCN(c2c3c(nc4cc(-c5ccc(F)cc5)nn24)CCC3)CC1	-32	0	-6	2	22	4
COc1ccc(N2CCN(C(c3ccccc3OC)c3nnnn3C3CCCC3)CC2)cc1 (stereo not drawn)	39	11	9	11	13	0
O=C(CCSc1ccccc1)OCn1nnc2ccccc2c1=O	-16	nt	9	-16	3	-7
c1ccc(CN2CCC(Nc3nc(-c4cccs4)nc4ccccc34)CC2)cc1	-57	nt	21*	4	2	29
Cc1ccc(N=C(NOCc2ccc(Cl)cc2Cl)c2nonc2N)c(C)c1	55	21*	32*	-23	5	-22
O=c1[nH]c2cc(Cl)ccc2c(O)c1-c1ccc(Oc2ccccc2)cc1	10	nt	nt	nt	13	nt
CN(C)c1nc(NCc2ccccc2)nc(SCC(=O)Nc2ccccc2Cl)n1	53	43*	26*	2	8	-3
Cc1ccc(NC(=O)Cc2cc(C(=O)O)c3ccccc3n2)c(C)c1	-1	nt	-16	78*	7	80*
Cc1ccccc1OCC(O)CN(Cc1ccccc1O)C1CCCCC1 (stereo not drawn)	29	nt	20*	19	9	13
O=C(O)c1ccccc1C(=O)Nc1ccc(-n2ccc(C(F)(F)F)n2)cc1	0	nt	nt	17	3	5
CCC(=O)N(Cc1cccs1)Cc1cc2ccc(C)c(C)c2[nH]c1=O	-51	nt	nt	nt	8	nt
CCC(CC)NC(=O)c1oc2ccccc2c1COc1ccccc1	45	26*	32*	-7	3	1
COc1ccc(NC(=O)COC(=O)c2c3c(nc4ccccc24)CCCC3)cc1Cl	-32	19*	24*	-55	26	-11
CCc1nn(CC(=O)N2CCCC(C)C2)c(=O)c2cc3occc3n12 (stereo not drawn)	-27	nt	nt	nt	0	nt
CCCn1c(=O)c(C(=O)Nc2ccccc2C(=O)OC)c(O)c2ccccc21	63*	5	0	14	6	11
COc1cc2c(c3oc(-c4ccccc4)cc(=O)c13)C=CC(C)(C)O2	-12	nt	16	-24	50*	-16
CC(C)NCC(O)c1ccc(O)c(O)c1 (stereo not drawn)	76*	nt	nt	nt	12	nt
Cc1ccc(C(=O)N2N=C(C(F)(F)F)CC2(O)C2CCCCC2)cc1 (stereo not drawn)	45	nt	nt	nt	10	nt
CC(C)Cn1c(=O)[nH]c(=O)c2c(C(F)(F)F)cc(-c3ccccc3)nc21	66*	nt	nt	-11	5	-8
c1ccc(CNc2nc(NCc3ccccc3)c3ccccc3n2)cc1	-54	nt	nt	3	95*	-4
Cc1nc2c(c(=O)[nH]1)CCN(Cc1cn[nH]c1-c1cccs1)C2	-10	nt	nt	nt	5	nt
CCOc1ccccc1NC(=O)c1sc(NC(=O)c2ccccc2F)c(C(=O)OC)c1C	13	nt	nt	nt	12	nt
SMILES	EP2 modulator	NPY Y2 blocker	NPY-Y1 antag	NPY1 pot ag	EP2 antag	NPY-Y2 PAM-ag
COc1ccccc1-n1c(SCC(=O)NCc2ccccc2)nnc1-c1cccnc1	-13	nt	nt	nt	8	nt
CCOC(=O)C1CCCN(CC(O)COc2ccc(OC)cc2C(C)(C)C)C1 (stereo not drawn)	11	2	-5	41*	2	49*
COc1ccc(CNCC2(O)CCOC(C)(C)C2)cc1 (stereo not drawn)	-13	nt	nt	nt	10	nt
CNc1ccc(C(O)(C(F)(F)F)C(F)(F)F)cc1C(O)(C(F)(F)F)C(F)(F)F	13	0	-10	46*	8	58*
COc1ccc(CN(CCN(C)C)Cc2ccccc2)c(OC)c1	2	20*	23*	-17	6	-14
COc1ccc(C(=O)Nc2nc(-c3cccs3)cs2)cc1	-22	3	-3	0	43*	-8
CN(C)Cc1c(O)ccc2ccccc12	-22	nt	nt	8	6	-20
CCN(Cc1cc2cc(OC)ccc2[nH]c1=O)C(=O)c1cccc(C)c1	-61	nt	nt	nt	9	nt
COc1ccc(OC)c(-c2csc(N(C)C(=O)COc3ccc(C)cc3)n2)c1	32	nt	nt	nt	54*	nt
CN(C)CCCN(C(=O)c1sc2ccccc2c1Cl)c1nc2c(F)cccc2s1	25	18*	20*	-39	8	-20
Cc1cc(C)n(-c2nc3ccccc3nc2NCCc2ccccc2)n1	55	15	20	-31	8	0
Cc1ccc(C(O)(C(=O)NN(C(=O)c2ccccc2)c2ccccc2)c2ccc(C)cc2)cc1	6	48*	59*	-16	8	3
COc1nc(C)nc(C)c1Oc1ccc(Cl)cc1Cl	65*	nt	nt	-14	2	-22
COc1cc2oc(=O)c(Br)c(C)c2c(OC)c1OC	44	2	3	-12	44*	-12
C=C[C@@H](C1=CC(=O)C(OC)=C(OC)C1=O)c1ccccc1	-32	nt	nt	nt	120*	nt
CCCCCCn1c(CN2CCC(C)CC2)nc2c1c(=O)n(C)c(=O)n2C	63*	11	12	-29	6	-5
C[C@H](Cn1nnc2ccccc21)NC(=O)c1ccc(Cn2cccn2)o1	28	nt	nt	nt	7	nt
COCCN1CCN(Cc2cc3c(C(C)(C)C)nn(-c4ccccc4)c3[nH]c2=O)CC1	-13	nt	nt	nt	12	nt
Cc1[nH]n(-c2ccc(Br)cc2)c(=O)c1/C=N/n1cnnc1	15	nt	nt	nt	9	nt
Cc1ccc(C)c(OCC(O)CN2C(C)CCCC2C)c1 (stereo not drawn)	-24	9	11	-35	10	-15
Cc1ccc(NC(=O)NCCNc2nc3c(C)cccc3cc2C#N)cc1	-4	nt	nt	nt	8	nt
CCOC(=O)c1c(NC(C)=O)sc(C(C)=O)c1-c1ccccc1	32	nt	nt	nt	19	nt
CCOc1ccc(N(CC(=O)N2CCN(c3ccccc3F)CC2)S(C)(=O)=O)cc1	-123	nt	nt	nt	26	nt
O=C(Nc1nc2ccccc2s1)C1CCN(S(=O)(=O)c2cc([N+](=O)[O-])ccc2Cl)CC1	-21	nt	nt	80*	12	82*
